Source: ChEMBL document CHEMBL3232844, “Synthesis and structure activity relationships of schweinfurthin indoles” (2014)

Tests used:
Type in all cases: functional
SK-MEL-28 = test: Cytotoxicity against human SK-MEL-28 cells; conditions: for CC50: read-out: pLC50 (the source's name) (converted); for TGI: read-out: pTGI (converted)
Method in brief: (§1)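 Tested in a 60-cell-line human tumor panel screen; the read-out is growth inhibition, reported as GI50 for each cell line.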

T47D = test: Cytotoxicity against human T47D cells; conditions: for CC50: read-out: pLC50 (the source's name) (converted); for TGI: read-out: pTGI (converted)
Method in brief: (§2)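 Cell line run as part of the 60-cell-line screening panel; growth inhibition was reported as a GI50 for each line.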

NCI-H23 = test: Cytotoxicity against human NCI-H23 cells; conditions: for CC50: read-out: pLC50 (the source's name) (converted); for TGI: read-out: pTGI (converted); method in brief: as §1
[1] = Cytotoxicity against human Hs578T cells; conditions: Hs-578T; for TGI: read-out: pTGI (converted); method in brief: as §1
NCI-H522 = test: Cytotoxicity against human NCI-H522 cells; conditions: for CC50: read-out: pLC50 (the source's name) (converted); for TGI: read-out: pTGI (converted); method in brief: as §1
[2] = Cytotoxicity against human OVCAR5 cells; conditions: for GI50: OVCAR-5; for CC50: OVCAR-5, read-out: pLC50 (the source's name) (converted); for TGI: OVCAR-5, read-out: pTGI (converted); method in brief: as §1
DU-145 = test: Cytotoxicity against human DU145 cells; conditions: for TGI: read-out: pTGI (converted); method in brief: as §1
IGROV-1 = test: Cytotoxicity against human IGROV1 cells; conditions: for CC50: read-out: pLC50 (the source's name) (converted); for TGI: read-out: pTGI (converted); method in brief: as §1
SF-539 = test: Cytotoxicity against human SF539 cells; conditions: for CC50: read-out: pLC50 (the source's name) (converted); for TGI: read-out: pTGI (converted); method in brief: as §1
Malme-3M = test: Cytotoxicity against human MALME-3M cells; conditions: for CC50: read-out: pLC50 (the source's name) (converted); for TGI: read-out: pTGI (converted); method in brief: as §1
SW-620 = test: Cytotoxicity against human SW620 cells; conditions: for CC50: read-out: pLC50 (the source's name) (converted); for TGI: read-out: pTGI (converted); method in brief: as §2
HOP-92 = test: Cytotoxicity against human HOP92 cells; conditions: for CC50: read-out: pLC50 (the source's name) (converted); for TGI: read-out: pTGI (converted); method in brief: as §1
K562 = test: Cytotoxicity against human K562 cells; conditions: for CC50: read-out: pLC50 (the source's name) (converted); for TGI: read-out: pTGI (converted); method in brief: as §1
COLO 205 = test: Cytotoxicity against human COLO205 cells; conditions: for CC50: read-out: pLC50 (the source's name) (converted); for TGI: read-out: pTGI (converted); method in brief: as §1
[3] = Cytotoxicity against human EKVX cells; conditions: for CC50: read-out: pLC50 (the source's name) (converted); for TGI: read-out: pTGI (converted); method in brief: as §1
[4] = Cytotoxicity against human HCT15 cells; conditions: for GI50: HCT-15; for CC50: HCT-15, read-out: pLC50 (the source's name) (converted); for TGI: HCT-15, read-out: pTGI (converted); method in brief: as §1
RPMI-8226 = test: Cytotoxicity against human RPMI8226 cells; conditions: for CC50: read-out: pLC50 (the source's name) (converted); for TGI: read-out: pTGI (converted); method in brief: as §1

## COc1cc(/C=C/c2cc(O)c3c(c2)C[C@@H]2C(C)(C)[C@H](O)CC[C@@]2(C)O3)cc2[nH]cc(CC=C(C)C)c12
SK-MEL-28
  GI50: 676 nM
  CC50: 46.8 µM
  TGI: 10.7 µM
T47D
  GI50: 8.13 µM
  CC50: > 100 µM
  TGI: 39.8 µM
NCI-H23
  GI50: 1550 nM
  CC50: 66.1 µM
  TGI: 26.9 µM
[1]
  GI50: 10 nM
  LC50: > 100 µM
  TGI: 977 nM
NCI-H522
  GI50: 1660 nM
  CC50: 20.9 µM
  TGI: 7.24 µM
[2]
  GI50: 5.37 µM
  CC50: 60.3 µM
  TGI: 30.2 µM
DU-145
  GI50: 5.25 µM
  LC50 (50% lethal concentration): 64.6 µM
  TGI: 39.8 µM
IGROV-1
  GI50: 5.01 µM
  CC50: 89.1 µM
  TGI: 45.7 µM
SF-539
  GI50: 10 nM
  CC50: 24.5 µM
  TGI: 4470 nM
Malme-3M
  GI50: 5.37 µM
  CC50: > 100 µM
  TGI: 31.6 µM
SW-620
  GI50: 302 nM
  CC50: 21.4 µM
  TGI: 4.27 µM
HOP-92
  GI50: 1150 nM
  CC50: 81.3 µM
  TGI: 22.9 µM
K562
  GI50: 138 nM
  CC50: > 100 µM
  TGI: 9.77 µM
COLO 205
  GI50: 4170 nM
  CC50: 21.4 µM
  TGI: 9.33 µM
[3]
  GI50: 3.89 µM
  CC50: 81.3 µM
  TGI: 39.8 µM
[4]
  GI50: 209 nM
  CC50: 36.3 µM
  TGI: 4.9 µM
RPMI-8226
  GI50: 11.2 nM
  CC50: > 100 µM
  TGI: 417 nM

## CC1(C)[C@H](O)CC[C@@]2(C)Oc3c(O)cc(/C=C/c4cc(O)c5cc[nH]c5c4)cc3C[C@H]12
SK-MEL-28
  GI50: 6170 nM
  CC50: > 100 µM
  TGI: > 100 µM
T47D
  GI50: 7.59 µM
  CC50: 83.2 µM
  TGI: 27.5 µM
NCI-H23
  GI50: 1320 nM
  CC50: 41.7 µM
  TGI: 7.59 µM
[1]
  GI50: 10 nM
  LC50: > 100 µM
  TGI: 427 nM
NCI-H522
  GI50: 1070 nM
  CC50: 38 µM
  TGI: 6.92 µM
[2]
  GI50: 17.8 µM
  CC50: 97.7 µM
  TGI: 53.7 µM
DU-145
  GI50: 0.912 µM
  LC50 (50% lethal concentration): 33.1 µM
  TGI: 6.46 µM
IGROV-1
  GI50: 2.51 µM
  CC50: 97.7 µM
  TGI: 22.9 µM
SF-539
  GI50: 20.4 nM
  CC50: 6.17 µM
  TGI: 724 nM
Malme-3M
  GI50: 3.02 µM
  CC50: 60.3 µM
  TGI: 17 µM
SW-620
  GI50: 214 nM
  CC50: 6.46 µM
  TGI: 1.35 µM
HOP-92
  GI50: 501 nM
  CC50: > 100 µM
  TGI: 5.5 µM
K562
  GI50: 263 nM
  CC50: > 100 µM
  TGI: 47.9 µM
COLO 205
  GI50: 2190 nM
  CC50: 11.7 µM
  TGI: 4.79 µM
[3]
  GI50: 0.794 µM
  CC50: > 100 µM
  TGI: 16.2 µM
[4]
  GI50: 832 nM
  CC50: > 100 µM
  TGI: 38 µM
RPMI-8226
  GI50: 15.8 nM
  CC50: 11.5 µM
  TGI: 66.1 nM

## COc1cc(/C=C/c2cc(OC)c3c(C/C=C(\C)CCC=C(C)C)c[nH]c3c2)cc2c1O[C@]1(C)CC[C@@H](O)C(C)(C)[C@H]1C2
SK-MEL-28
  GI50: 1050 nM
  CC50: 8.32 µM
  TGI: 2.95 µM
T47D
  GI50: 7.24 µM
  CC50: > 100 µM
  TGI: 34.7 µM
NCI-H23
  GI50: 2340 nM
  CC50: 66.1 µM
  TGI: 16.6 µM
[1]
  GI50: 219 nM
  LC50: > 100 µM
  TGI: 1660 nM
NCI-H522
  GI50: 1550 nM
  CC50: 8.51 µM
  TGI: 3.63 µM
[2]
  GI50: 1.02 µM
  CC50: 49 µM
  TGI: 14.5 µM
DU-145
  GI50: 3.8 µM
  LC50 (50% lethal concentration): 45.7 µM
  TGI: 19.1 µM
IGROV-1
  GI50: 3.8 µM
  CC50: 91.2 µM
  TGI: 24 µM
SF-539
  GI50: 148 nM
  CC50: 5.37 µM
  TGI: 871 nM
Malme-3M
  GI50: 1.82 µM
  CC50: 77.6 µM
  TGI: 19.5 µM
SW-620
  GI50: 1170 nM
  CC50: 5.89 µM
  TGI: 2.63 µM
HOP-92
  GI50: 302 nM
  CC50: > 100 µM
  TGI: 16.6 µM
K562
  GI50: 427 nM
  CC50: > 100 µM
  TGI: 3.89 µM
COLO 205
  GI50: 1020 nM
  CC50: 6.03 µM
  TGI: 2.45 µM
[3]
  GI50: 1.82 µM
  CC50: > 100 µM
  TGI: > 100 µM
[4]
  GI50: 1820 nM
  CC50: 66.1 µM
  TGI: 11.5 µM
RPMI-8226
  GI50: 126 nM
  CC50: > 100 µM
  TGI: 617 nM

## COc1cc(/C=C/c2cc(O)c3cc(CC=C(C)C)[nH]c3c2)cc2c1O[C@]1(C)CC[C@@H](O)C(C)(C)[C@H]1C2
SK-MEL-28
  GI50: 4680 nM
  CC50: 91.2 µM
  TGI: 50.1 µM
T47D
  GI50: 29.5 µM
  CC50: > 100 µM
  TGI: > 100 µM
NCI-H23
  GI50: 6310 nM
  CC50: > 100 µM
  TGI: > 100 µM
[1]
  GI50: 309 nM
  LC50: > 100 µM
  TGI: > 100000 nM
NCI-H522
  GI50: 4900 nM
  CC50: > 100 µM
  TGI: 43.7 µM
[2]
  GI50: 25.7 µM
  CC50: > 100 µM
  TGI: > 100 µM
DU-145
  GI50: 8.13 µM
  LC50 (50% lethal concentration): > 100 µM
  TGI: > 100 µM
IGROV-1
  GI50: 5.01 µM
  CC50: > 100 µM
  TGI: > 100 µM
SF-539
  GI50: 324 nM
  CC50: 83.2 µM
  TGI: 2750 nM
Malme-3M
  GI50: 4.9 µM
  CC50: > 100 µM
  TGI: > 100 µM
SW-620
  GI50: 2040 nM
  CC50: 39.8 µM
  TGI: 8.32 µM
HOP-92
  GI50: 1380 nM
  CC50: > 100 µM
  TGI: 42.7 µM
K562
  GI50: 2040 nM
  CC50: > 100 µM
  TGI: > 100 µM
COLO 205
  GI50: 2750 nM
  CC50: 22.4 µM
  TGI: 8.32 µM
[3]
  GI50: 4.79 µM
  CC50: > 100 µM
  TGI: > 100 µM
[4]
  GI50: 1450 nM
  CC50: > 100 µM
  TGI: 17.4 µM
RPMI-8226
  GI50: 282 nM
  CC50: > 100 µM
  TGI: 32400 nM

## COc1cc(/C=C/c2cc(O)c3cc[nH]c3c2)cc2c1O[C@]1(C)CC[C@@H](O)C(C)(C)[C@H]1C2
SK-MEL-28
  GI50: 1480 nM
  CC50: > 100 µM
  TGI: > 100 µM
T47D
  GI50: 5.01 µM
  CC50: 83.2 µM
  TGI: 22.4 µM
NCI-H23
  GI50: 1700 nM
  CC50: 61.7 µM
  TGI: 8.13 µM
[1]
  GI50: 251 nM
  LC50: > 100 µM
  TGI: 871 nM
NCI-H522
  GI50: 1290 nM
  CC50: 41.7 µM
  TGI: 8.32 µM
[2]
  GI50: 7.41 µM
  CC50: > 100 µM
  TGI: 41.7 µM
DU-145
  GI50: 1.15 µM
  LC50 (50% lethal concentration): 25.1 µM
  TGI: 6.76 µM
IGROV-1
  GI50: 2.29 µM
  CC50: 60.3 µM
  TGI: 10.2 µM
SF-539
  GI50: 257 nM
  TGI: 1230 nM
Malme-3M
  GI50: 1.74 µM
  CC50: 52.5 µM
  TGI: 10.7 µM
SW-620
  GI50: 1260 nM
  CC50: 8.13 µM
  TGI: 3.16 µM
HOP-92
  GI50: 1230 nM
  CC50: > 100 µM
  TGI: 19.1 µM
K562
  GI50: 708 nM
  CC50: > 100 µM
  TGI: 20.4 µM
COLO 205
  GI50: 1260 nM
  CC50: 11.5 µM
  TGI: 3.39 µM
[3]
  GI50: 3.47 µM
  CC50: 91.2 µM
  TGI: 27.5 µM
[4]
  GI50: 324 nM
  CC50: > 100 µM
  TGI: 33.9 µM
RPMI-8226
  GI50: 316 nM
  CC50: > 100 µM
  TGI: 2510 nM
